7 molecules from ChEMBL document CHEMBL1155292, “Synthesis, analgesic and anti-inflammatory activities evaluation of some bi-, tri- and tetracyclic condensed pyrimidines” (Eur J Med Chem, 2009) can be followed below.

As a reminder, the inhibition in vivo is the drop in the measured response relative to a control, in per cent.

Series [1] concerns Rattus norvegicus. Nature of the series: Antiinflammatory activity in albino rat assessed as inhibition of carrageenan-induced paw edema at 0.029 mmol/kg, po after 2 hrs relative to control. Type of series: functional. In short, it runs like this: (§1)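 Adult albino rats of either sex, 120–150 g, six per group. Compounds at 0.029 mmol/kg suspended in saline with a few drops of Tween 80 and given by oral stomach tube. After 1 h, 0.1 ml of freshly prepared 1% carrageenan in saline injected subplantar into the right hind paw. Paw thickness measured at 1–4 h; % edema inhibition versus control; mean ± SEM; ANOVA.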

The test system of series [2] is Rattus norvegicus. The series can be described thus: Antiinflammatory activity in albino rat assessed as inhibition of carrageenan-induced paw edema at 0.029 mmol/kg, po after 3 hrs relative to control. In kind it is functional. In short, it runs like this:
as §1
On the technique in general: The carrageenan paw model is a standard test of acute inflammation.

The test system of series [3] is Rattus norvegicus. The series can be described thus: Antiinflammatory activity in albino rat assessed as inhibition of carrageenan-induced paw edema at 0.029 mmol/kg, po after 4 hrs relative to control. Type of series: functional. In short, it runs like this: as §1
In series [4] the test system is Rattus norvegicus. The series can be described thus: Antiinflammatory activity in albino rat assessed as inhibition of carrageenan-induced paw edema at 0.029 mmol/kg, po after 4 hrs relative to indomethacin. In kind it is functional. In short, it runs like this: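 Rat carrageenan paw edema: oral 0.029 mmol/kg in saline/Tween 80, 1 h before subplantar 0.1 ml 1% carrageenan into the right hind paw; six rats per group. Potency is % inhibition of the test compound divided by % inhibition of indomethacin at 4 h.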

Series [5] has as its system Rattus norvegicus. The series can be described thus: Antiinflammatory activity in albino rat assessed as inhibition of carrageenan-induced paw edema at 10 mg/kg, po. Type of series: functional. In short, it runs like this: (§2)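 Rat carrageenan paw edema with oral dosing at 10, 15, 20 and 25 mg/kg, suspended in saline with Tween 80, 1 h before subplantar 0.1 ml 1% carrageenan into the right hind paw. % edema inhibition versus control at each dose; IC50 (mg/kg) derived from these four doses.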

Series [6] has as its system Rattus norvegicus. Nature of the series: Antiinflammatory activity in albino rat assessed as inhibition of carrageenan-induced paw edema at 15 mg/kg, po. In kind it is functional. In short, it runs like this: as §2
The subject of series [7] is Rattus norvegicus. Nature of the series: Antiinflammatory activity in albino rat assessed as inhibition of carrageenan-induced paw edema at 20 mg/kg, po. In kind it is functional. In short, it runs like this: as §2
In series [8] the test system is Rattus norvegicus. Nature of the series: Antiinflammatory activity in albino rat assessed as inhibition of carrageenan-induced paw edema at 25 mg/kg, po. Type of series: functional. In short, it runs like this: as §2
The subject of series [9] is Rattus norvegicus. Nature of the series: Antiinflammatory activity in po dosed albino rat assessed as inhibition of carrageenan-induced paw edema. Type of series: functional, organism-based. In short, it runs like this: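 Adult albino rats of either sex, 120–150 g, groups of 6. Compound suspended in saline with a few drops of tween 80, given by oral stomach tube 1 h before subplantar injection of freshly prepared 1% carrageenan (0.1 ml) in saline into right hind paw. Paw thickness read at 1–4 h; % edema inhibition versus carrageenan control; mean ± SEM, one-way ANOVA with post hoc test.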

Series [10] relates to Rattus norvegicus. The series can be described thus: Gastrointestinal toxicity in albino rat assessed as ulcerogenic index at 0.029 mmol/kg, po after 5 hrs. In kind it is organism-based. To be noted: in vivo. In short, it runs like this: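 Adult albino rats of either sex (120–150 g), 6 per group, got the test compounds orally by stomach tube as a suspension in saline with a few drops of tween 80. They were the same rats used in the carrageenan paw-edema test. Stomachs were then opened along the great curvature and examined for lesions or bleeding. Ulceration was recorded as the number of rats with ulcers out of 6.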

For series [11], the system named is Mus musculus. The series can be described thus: Analgesic activity in albino mouse assessed as decrease in acetic acid-induced writhing at 11.52 mg/kg, po administered 1 hr prior to acetic acid challenge relative to control. Type of series: functional. In short, it runs like this:
(§3)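 Albino mice of either sex, 18–22 g, six per group. Test agents suspended in saline with a few drops of Tween 80 and given by oral stomach tube; controls handled identically without drug. After 1 h, 0.3 ml of 1% acetic acid ip. Writhing contractions counted for 30 min, starting 5 min after injection. % protection versus control mean; mean ± SEM; one-way ANOVA with post hoc test.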
(An intraperitoneal irritant provokes the stretching counted in writhing tests.)

The test system of series [12] is Rattus norvegicus. Nature of the series: Antiinflammatory activity in albino rat assessed as inhibition of carrageenan-induced paw edema at 0.029 mmol/kg, po after 1 hr relative to control. Type of series: functional. In short, it runs like this: as §1
Series [13] relates to Mus musculus. Nature of the series: Analgesic activity in albino mouse assessed as decrease in acetic acid-induced writhing at 11.32 mg/kg, po administered 1 hr prior to acetic acid challenge relative to control. Type of series: functional. In short, it runs like this:
as §3

Series [14] deals with Mus musculus. Nature of the series: Analgesic activity in albino mouse assessed as decrease in acetic acid-induced writhing at 8.04 mg/kg, po administered 1 hr prior to acetic acid challenge relative to control. Type of series: functional. In short, it runs like this: as §3
Series [15] relates to Mus musculus. The series can be described thus: Analgesic activity in albino mouse assessed as decrease in acetic acid-induced writhing at 7.63 mg/kg, po administered 1 hr prior to acetic acid challenge relative to control. In kind it is functional. In short, it runs like this:
as §3

The test system of series [16] is Mus musculus. Nature of the series: Analgesic activity in albino mouse assessed as decrease in acetic acid-induced writhing at 13 mg/kg, po administered 1 hr prior to acetic acid challenge relative to control. In kind it is functional. In short, it runs like this: as §3
In series [17] the test system is Mus musculus. Nature of the series: Analgesic activity in albino mouse assessed as decrease in acetic acid-induced writhing at 11.66 mg/kg, po administered 1 hr prior to acetic acid challenge relative to control. Type of series: functional. In short, it runs like this: as §3
Series [18] concerns Mus musculus. Nature of the series: Analgesic activity in albino mouse assessed as decrease in acetic acid-induced writhing at 12.65 mg/kg, po administered 1 hr prior to acetic acid challenge relative to control. In kind it is functional. In short, it runs like this: as §3

On to `O=C1CN=C2C3=C(N=C(c4ccccc4)N12)N(c1ccccc1)C(=O)N1CCCC31` (centres undefined), for which the inhibition in vivo at 29 µmol/kg worked out at 22.3% in series [1], 27.4% in series [2], 29.2% in [3] and 14.6% in series [12]. The relative potency at 29 µmol/kg in series [4] was determined as 1.06. Besides, the inhibition in vivo at 10 mg/kg in series [5] was 17%. Also, in [6], the inhibition in vivo at 15 mg/kg stood at 40%. In [7], the inhibition in vivo at 20 mg/kg was found to be 61.3%. Besides, in series [8], the inhibition in vivo at 25 mg/kg was determined as 68.4%. The IC50 in [9] was found to be 17.62 mg/kg. Moreover, the UI entry in series [10] is given as “Non-toxic”. In addition, in series [11], the inhibition in vivo at 11.52 mg/kg stood at 78.5%.

Turning to `COc1ccc(C2NC(=O)C3=C(N2)N(c2ccccc2)C(=O)N2CCCC32)cc1` (centres undefined), the inhibition in vivo at 29 µmol/kg came to 6.64% in [1], 13.7% in [2], 18.6% in [3] and 6.72% in [12]. Further, the relative potency at 29 µmol/kg in series [4] amounted to 0.68. Also, the inhibition in vivo at 11.32 mg/kg in series [13] was 84.4%.

As for `CCN1C(=S)N2CCCC2c2c1ncn(CC)c2=N` (centres undefined), the inhibition in vivo at 29 µmol/kg in series [1] was 11.6%; in series [2], 10.8%; in [3], 9.91%; in [12] it was 11.6%. Also, the relative potency at 29 µmol/kg in series [4] came to 0.36. For the same molecule, the inhibition in vivo at 8.04 mg/kg in series [14] is 75.9%.

`CCN1C(=S)N2CCCC2c2c1ncn(C)c2=N` (centres undefined): the inhibition in vivo at 29 µmol/kg amounted to 14.1% in series [1], 11.5% in series [2], 9.93% in [3] and 11.2% in series [12]. The relative potency at 29 µmol/kg in [4] was 0.36. Besides, in [10], the UI entry was “Non-toxic”. For the same molecule, in series [15], the inhibition in vivo at 7.63 mg/kg was 97.6%.

For `N#Cc1cnn(-c2nc(-c3ccccc3)nc3c2C2CCCN2C(=O)N3c2ccccc2)c1N` (centres undefined), the inhibition in vivo at 29 µmol/kg was 9.92% in series [1], 9.37% in series [2], 6.82% in [3] and 12.3% in series [12]. Also, in [4], the relative potency at 29 µmol/kg was 0.24. In addition, the inhibition in vivo at 13 mg/kg in [16] came to 76.8%.

As to `CCCNc1nc(-c2ccccc2)nc2c1C1CCCN1C(=O)N2c1ccccc1` (centres undefined), the inhibition in vivo at 29 µmol/kg was found to be 25.6% in series [1], 30.9% in series [2], 36.6% in series [3] and 13.5% in series [12]. The relative potency at 29 µmol/kg in series [4] was determined as 1.34. Moreover, in series [5], the inhibition in vivo at 10 mg/kg worked out at 27.6%. Also, the inhibition in vivo at 15 mg/kg in series [6] amounted to 41.6%. Besides, in [7], the inhibition in vivo at 20 mg/kg amounted to 63.3%. The inhibition in vivo at 25 mg/kg in [8] was found to be 69%. Besides, the IC50 in [9] was 16.5 mg/kg. For the same molecule, the inhibition in vivo at 11.66 mg/kg in [17] was 69.6%.

In the case of `Cc1cc(C)n(-c2nc(-c3ccccc3)nc3c2C2CCCN2C(=O)N3c2ccccc2)n1` (centres undefined), the inhibition in vivo at 29 µmol/kg in [1] worked out at 20.7%; in series [2] it was 20.9%; in series [3], 17.4%; in series [12], 17.9%. Further, the relative potency at 29 µmol/kg in [4] is 0.63. In addition, the inhibition in vivo at 12.65 mg/kg in series [18] worked out at 76.6%.
